# Screening data (PubChem)
# CHO parental Ca: signal in parental CHO cells, OX1R antagonist counter-screen | 330,000 tested, 0.63% active | inhibition, % at 5.6 µM | parental CHO-K1, ATP-induced calcium, Fluo-8 fluorescence | AID 463079;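 active means inhibition above that plate's mean sample inhibition plus 3 SD, cut at about 26% in these data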;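 further: 0% = ATP-challenged DMSO wells and 100% = DMSO wells without ATP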
#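 Assay system: parental CHO cells; Read-out basis: percent inhibition of ATP-evoked calcium rise, normalized to controls; Benchmarks: ATP and no-ATP DMSO wells; Compound dosing: single nominal dose of 5.6 µM per compound; Signal: Fluo-8 calcium dye fluorescence; Also added: ATP as calcium-mobilizing challenge; Repeats: singlicate.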
# TRPML3 ag: activates the human TRPML3 channel; HEK293 TRPML3-YFP, Fluo-8 calcium fluorescence; 100% = the carbachol control signal; activation, % at 3 µM; 220,000 tested, 0.29% active; Q8TDD5; AID 1448;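 active means activation above its plate's cutoff, the mean activation of the plate's test wells plus 3 SD, cut at about 12% in these data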;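 further: 0% = DMSO only wells and 100% = carbachol wells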
# Target sequence (Q8TDD5 whole entry, looked up): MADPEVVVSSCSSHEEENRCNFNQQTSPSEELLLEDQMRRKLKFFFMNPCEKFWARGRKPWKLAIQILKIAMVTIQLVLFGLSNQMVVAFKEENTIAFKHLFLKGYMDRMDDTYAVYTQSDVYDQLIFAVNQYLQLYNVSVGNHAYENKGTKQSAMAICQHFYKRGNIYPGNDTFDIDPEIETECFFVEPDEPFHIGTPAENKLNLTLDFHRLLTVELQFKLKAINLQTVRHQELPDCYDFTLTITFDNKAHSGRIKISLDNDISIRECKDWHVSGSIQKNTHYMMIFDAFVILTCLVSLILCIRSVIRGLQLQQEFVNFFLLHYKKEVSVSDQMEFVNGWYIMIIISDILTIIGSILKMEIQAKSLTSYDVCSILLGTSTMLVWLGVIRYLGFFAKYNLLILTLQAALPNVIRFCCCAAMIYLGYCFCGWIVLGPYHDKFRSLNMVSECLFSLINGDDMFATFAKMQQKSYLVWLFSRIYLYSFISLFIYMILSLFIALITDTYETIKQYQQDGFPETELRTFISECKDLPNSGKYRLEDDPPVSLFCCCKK
#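 Test system – HEK293 line with stable expression of human TRPML3-YFP channel · Control set – carbachol 87 µM final as high control (100%), DMSO as low control (0%) · Signal – Fluo-8 calcium dye fluorescence, ex 470-495, em 515-575 nm · Incubation – 1-h 37 °C dye load, 5-s basal, 120-s post-compound reads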
# OX1R antag-1: blocks the human orexin 1 receptor; inhibition, % at 5 µM; 330,000 tested, 0.43% active; CHO/OX1R cells, Fluo-8 calcium fluorescence, orexin A; O43613;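 active means inhibition above its plate's threshold, mean inhibition of all tested compounds on the plate plus 3 SD, cut at about 37% in these data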;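 further: 0% = orexin A challenge wells and 100% = SB-334867-A antagonist wells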
# GPR7 antagonist: antagonists of human GPR7 (neuropeptides B/W receptor 1) | 290,000 tested, 1.1% active | GPR7-expressing cells, fluorescence antagonist assay | inhibition, % at 4.4 µM | P48145; in the data active means inhibition above about 16%, passing the limit was not always enough;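 further: cells stimulated with the agonist NPW; 0% = agonist with vehicle and 100% = vehicle without agonist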
# OX1R antag-2: blocks the human orexin 1 receptor. O43613. OX1R-expressing cells, FRET antagonist read-out. inhibition, % at 6.6 µM. 330,000 tested, 1.8% active. AID 485270; in the data active means inhibition mostly above about 38%, no sharp cut-off; inactive means mostly below about 40%;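 further: 0% = agonist challenge alone and 100% = reference antagonist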
# zfTRPN1 agonist: zebrafish TRPN1 (NompC) channel agonism | HEK293 zebrafish TRPN1-YFP, Fluo-8 calcium fluorescence; 100% = response to 87 µM carbachol | activation, % at 3 µM | 220,000 tested, 0.18% active;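 active means activation above its plate's cutoff, the mean activation of test wells on that plate plus 3 SD, cut at about 19% in these data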;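 further: 0% = DMSO alone and 100% = 87 µM carbachol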
#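 System: zebrafish TRPN1-YFP in HEK293 cells / Dosing: 3 µM single point / Timing: dye loading 1 h at 37 °C, then 30 min room temperature / Signal: Fluo-8 calcium fluorescence, excitation 470-495 nm, emission 515-575 nm / Read-out basis: percent activation from peak over basal fluorescence ratio, control-normalized / Control set: high carbachol 87 µM, low DMSO alone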
# * hit, by the source's call; nt = no result given. The list is not random: actives were taken first. Their share in the collection is about 3.2%.
SMILES,CHO parental Ca,TRPML3 ag,OX1R antag-1,GPR7 antagonist,OX1R antag-2,zfTRPN1 agonist
CC(C)C(NS(=O)(=O)c1cccc2nsnc12)C(=O)NC1CCCCC1 (centres undefined),-11,nt,0,1,75*,nt
COc1cccc(CNC(=O)c2cc3c(C)nc4ccccc4c3o2)c1,-4,0,-15,-5,9,4
O=P(CCCCCCCCCP(=O)(c1ccccc1)c1ccccc1)(c1ccccc1)c1ccccc1,100*,-1,86*,-3,26,-2
COc1ccc(-c2noc(C3CCCN(S(=O)(=O)c4cccc(Cl)c4C)C3)n2)cc1OC (centres undefined),-30,0,4,6,45*,0
O=S(=O)(c1cccs1)N1CCCc2ccccc21,56*,0,-9,2,21,0
COCc1cc(C)nc2sc(C(=O)Nc3cccc(OC)c3)c(N)c12,-14,nt,-14,16,39*,nt
O=C(NCCc1ccccc1)C1(c2ccccc2)CCCC1,-25,nt,-15,-13,9,nt
COc1ccc(NC(=O)CCN2CCN(Cc3ccccc3)CC2)c(OC)c1,-14,nt,-8,2,13,nt
Cc1ccc(NC(=O)COC(=O)C2=NN(c3ccccc3)C(=O)CC2)c(Br)c1,-17,nt,-12,nt,1,nt
CCOC(=O)C1=C(C)c2ccccc2N(C(=O)OC)C1(C)C(=O)OCC (centres undefined),-18,nt,19,nt,33*,nt
Cc1ccc2cc(CN(CC3CCCO3)C(=O)c3cccs3)c(=O)[nH]c2c1 (centres undefined),-17,nt,-20,-8,10,nt
Cc1noc(C)c1S(=O)(=O)Nc1ccc(C(=O)N2CCN(c3ccc(Cl)cc3)CC2)cc1,36*,0,49*,-11,45,1
N#C/C(=C/c1ccc(-c2ccc(S(N)(=O)=O)cc2)o1)C(=O)Nc1ccccc1,7,0,0,-3,37,4
COc1ccccc1OCC(O)Cn1c(=N)n(CCN2CCCCC2)c2ccccc21 (centres undefined),-12,0,-9,25*,14,-1
Cc1cc(Cl)ccc1NC(=S)NCc1ccc(F)cc1,42*,nt,35,-15,3,nt
COc1ccc([C@@H]2CC=C(C(=O)O)[C@H](c3ccc(Br)cc3)N2S(=O)(=O)c2ccc(C)cc2)cc1OC,-12,nt,-13,nt,36,nt
CN(Cc1ccccc1)S(=O)(=O)c1ccc(NS(=O)(=O)Cc2ccccc2)cc1,40*,0,42*,11,44*,2
O=C(Nc1ncccn1)c1ccc([N+](=O)[O-])cc1,-10,1,-12,-2,58*,0
O=C(O)C1=CC[C@@H](c2ccc(Cl)cc2)N(S(=O)(=O)c2ccc(Cl)cc2)[C@H]1c1cccc(Cl)c1,78*,nt,37,nt,85*,nt
CCOc1ccc(-c2nnc(-c3cccs3)o2)cc1,-12,0,-25,-5,21,1
COc1ccccc1C(=O)NNC(=S)NC(=O)c1ccco1,31,1,50*,1,28,1
CC(C)CCNC(=O)CO/N=C/c1ccccc1OC(F)F,-19,-1,-21,-1,20,0
O=C(CSc1cccc[n+]1[O-])c1cc2ccccc2o1,0,1,-2,3,72*,2
c1nnc2c3c4c(sc3ncn12)CCCC4,nt,1,nt,-6,nt,1
O=C(COC(=O)c1ccc2c(c1Cl)C(=O)c1ccccc1C2=O)NC1CC1,-21,2,-24,-2,61*,4
SMILES,CHO parental Ca,TRPML3 ag,OX1R antag-1,GPR7 antagonist,OX1R antag-2,zfTRPN1 agonist
CC(NC(=O)c1cc([N+](=O)[O-])cc([N+](=O)[O-])c1)c1ccc(-n2ccnc2)cc1 (centres undefined),-10,nt,-22,-12,64*,nt
O=C(COc1ccc2ccccc2c1Br)Nc1ccncc1,41*,nt,13,14,26,nt
COc1cc(OC)cc(C(=O)N[C@H](C(=O)OCC(=O)c2ccc(C)c([N+](=O)[O-])c2)C(C)C)c1,-10,nt,-19,nt,16,nt
CS(=O)(=O)c1ccc2nc(NC(=O)c3ccccc3)sc2c1,-14,nt,-2,-2,22,nt
Cc1cc(C(=O)CSc2nc3ccccc3o2)c(C)n1CC1CCCO1 (centres undefined),32,2,39*,-14,64,5
COc1cccc(C2CC(=O)C3=C(C2)Nc2ccccc2N(C(=O)CCC(=O)O)C3c2ccc(F)cc2)c1 (centres undefined),99*,1,-9,-12,24,1
CCCCN(C(=O)CCC(=O)Nc1cc(C)on1)C(C(=O)NC1CCCC1)c1ccccc1OCC (centres undefined),-21,nt,5,-1,76*,nt
CC(CN1CCCC1)OC(=O)c1ccc(Cl)cc1 (centres undefined),1,nt,-13,-10,-3,nt
CCOC(=O)CN1C(=O)N[C@@H](CCc2ccccc2)[C@@H](C(=O)OC)[C@H]1C,-6,nt,-17,nt,9,nt
Cc1c(C(=O)Nc2ccncc2)oc2ccccc12,-13,1,-27,2,8,3
Cc1ccc(-n2c(SCC(=O)N3CC(=O)Nc4ccccc43)nc3ccccc3c2=O)cc1C,9,3,15,9,72*,4
Cc1cccc(OCC(=O)OCC(=O)Nc2sccc2C(N)=O)c1,33*,nt,44*,nt,3,nt
CCCCOc1ccc(C(=O)Oc2ccc(C)nc2)cc1,-13,1,-3,7,12,1
Cc1cc(/C=C2/C(=O)N(C)C(=S)N2C)ccc1N1CCCC1,42*,4,65*,-12,6,7
CCN(CC)S(=O)(=O)c1ccc(Cl)c(C(=O)Nc2ccc(Cl)cc2[N+](=O)[O-])c1,50*,2,13,-11,36,0
COc1cccc(OC)c1OCCCc1c(C)n[nH]c1C,0,0,-12,16*,8,0
CCN1CCc2c(sc(NC(=O)Cc3ccccc3)c2C(N)=O)C1,1,nt,-6,-1,1,nt
Cc1cc(=O)oc2cc(OCC(=O)NC3CC(C)(C)NC(C)(C)C3)c(Cl)cc12,-8,nt,-15,2,5,nt
COc1ccccc1CN1CC(C(=O)N(C)Cc2ccc(C)o2)CCC1=O (centres undefined),-15,nt,-24,3,16,nt
COc1ccc(C(=O)Nc2cc(OC)ccc2OC)cc1,-15,0,-24,2,27,-1
CCCCOc1ncnc2c1[nH]c1ccccc12,28,3,36,10,73*,3
CCOc1ccccc1CNC(=O)CCN1C(=O)COc2ccccc21,0,-1,3,7,26,0
Cc1ccc(C(=O)N(CC(=O)NC2CCCCC2)c2ccccc2C)s1,-13,1,-10,11,22,-1
